Source: PubChem (Johns Hopkins Ion Channel Center)
Shown are actives, neighbours in structure and some others; about 3.1% of the full set was active somewhere.
KCNK9 inh – KCNK9 potassium channel inhibitors, primary screen, HEK293 cells, thallium flux; Potassium channel subfamily K member 9 (Homo sapiens), Q9NPC2; FluxOR thallium flux fluorescence; stronger effect = lower value; B-score at 10 µM; 310,000 compounds, 1.2% hits; AID 488922, 2010;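 active = ratio B-score over 3 SD below the library mean, with starting fluorescence within 5 SD of its mean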;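 also: negative B-score means less thallium flux so channel inhibition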
hERG protect – hERG rescue from dofetilide block, primary screen, cell-based, CHO-hERG, FluxOR thallium flux, dofetilide IC70 | Voltage-gated inwardly rectifying potassium channel KCNH2 (Homo sapiens), Q12809 | dofetilide IC70 present | activation (rescue from dofetilide block), less the hit threshold, % at 10 µM | 310,000 compounds, 0.51% hits;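 active = activation above the mean of controls blocked by dofetilide plus 5 SD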;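 also: thallium influx through hERG after potassium depolarization seen as dye fluorescence rise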
KCNK3 block – human KCNK3 channel inhibitors, primary screen, CHO cells, FluxOR thallium flux, B-score. FluxOR fluorescence; stronger effect = lower value. B-score at 10 µM. 340,000 compounds, 0.84% hits;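 active = B-score under library mean minus 4 SD, starting fluorescence ratio at most library mean plus 5 SD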;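 also: more negative B-score means stronger inhibition of thallium flux through KCNK3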
KCNQ1 block – inhibitors of human KCNQ1 channel, primary screen, cell-based, thallium flux, high-throughput; Potassium voltage-gated channel subfamily KQT member 1 (Homo sapiens), P51787; CHO-K1 KCNQ1, FluxOR thallium flux fluorescence; stronger effect = higher value; B-score at 10 µM; 310,000 compounds, 1.3% hits;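 active = compounds whose thallium flux B-score, printed positive for inhibition, exceeds three library SD while starting fluorescence stays within three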;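 also: channel opened by potassium depolarization with thallium stimulus after 20 min compound exposure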
KCNQ1 pot – potentiators or activators of KCNQ1 channel, primary screen, cell-based, thallium flux, high-throughput. Potassium voltage-gated channel subfamily KQT member 1 (Homo sapiens), P51787. CHO-K1 KCNQ1, thallium flux FluxOR fluorescence; stronger effect = higher value. B-score at 10 µM. 310,000 compounds, 0.35% hits;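 active = fluorescence ratio B-score, a plate-corrected score, at least three library SD, with initial intensity B-score within 5 SD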
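Material: CHO-K1 cells stably expressing KCNQ1. Medium: assay buffer for compound exposure, DMSO matched across wells. Reagent: K+/Tl+ depolarizing stimulus. Compound dosing: single-concentration screen. Times: 37 °C overnight plating, 90-min dark dye load, 20-min compound pretreatment. Technique: FluxOR Tl+ flux fluorescence.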
KCNQ1 inh valid – KCNQ1 potassium channel inhibitors, confirmation, cell-based, Tl flux, duplicate; shares compounds with KCNQ1 block; KCNQ1 cell line, FluxOR thallium flux fluorescence; inhibition, % at 10 µM; 1,600 compounds, 93% hits; AID 588353, 2011;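 active = primary screen active, with duplicate mean exceeding buffer control mean plus 3 SD of buffer wells, cut at about 28% in these data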
CHO KCNQ1 ctr – thallium flux effects in parental CHO cells, counter-screen for KCNQ1 inhibitor project, cell-based, Tl flux | parental CHO-K1, FluxOR thallium flux fluorescence ratio; stronger effect = lower value; zero means no signal rise above baseline | fluorescence ratio (Tl flux) at 10 µM | 1,600 compounds, 21% hits | shares compounds with KCNQ1 block;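 active = mean of duplicate thallium-flux fluorescence ratios in parental host cells more than 5 SD below the buffer control mean, cut at about 0.38 in these data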;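 also: ratio is peak minus minimum fluorescence divided by baseline fluorescence; actives read low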
KCNQ1 APC inh – KCNQ1 channel inhibitors, confirmation, orthogonal assay, cell-based, automated electrophysiology; shares compounds with KCNQ1 block; calls only at 10 µM; 490 compounds, 20% hits; KCNQ1-CHO cells, automated patch clamp current;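 active = KCNQ1 current drop exceeding 3 SD of negative control wells, seen in both duplicate runs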;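 also: steady state current during a 2 s step from -80 to +40 mV; negative values mean current inhibition and positive values mean potentiation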
KCNQ2 spec – KCNQ2 channel inhibition, selectivity assay for KCNQ1 inhibitor project, cell-based | KCNQ2 cells, FluxOR thallium flux fluorescence | 1,600 compounds, 71% hits | shares compounds with KCNQ1 block | inhibition, % at 10 µM;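 active = mean percent inhibition of the KCNQ2 thallium signal more than 5 SD above the buffer-only control wells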;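 also: KCNQ2 expressed in CHO cells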
KCNQ1 KCNE1 spec – KCNQ1/KCNE1 channel inhibition, selectivity assay for KCNQ1 inhibitor project, CHO-K1 cells, thallium flux, FluxOR | shares compounds with KCNQ1 block | FluxOR thallium flux fluorescence | inhibition, % at 10 µM | 1,600 compounds, 77% hits | AID 652147, 2013;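 active = mean percent inhibition of duplicate wells above the buffer-only control mean plus 3 SD of those controls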
Target sequence (P51787 whole entry, looked up): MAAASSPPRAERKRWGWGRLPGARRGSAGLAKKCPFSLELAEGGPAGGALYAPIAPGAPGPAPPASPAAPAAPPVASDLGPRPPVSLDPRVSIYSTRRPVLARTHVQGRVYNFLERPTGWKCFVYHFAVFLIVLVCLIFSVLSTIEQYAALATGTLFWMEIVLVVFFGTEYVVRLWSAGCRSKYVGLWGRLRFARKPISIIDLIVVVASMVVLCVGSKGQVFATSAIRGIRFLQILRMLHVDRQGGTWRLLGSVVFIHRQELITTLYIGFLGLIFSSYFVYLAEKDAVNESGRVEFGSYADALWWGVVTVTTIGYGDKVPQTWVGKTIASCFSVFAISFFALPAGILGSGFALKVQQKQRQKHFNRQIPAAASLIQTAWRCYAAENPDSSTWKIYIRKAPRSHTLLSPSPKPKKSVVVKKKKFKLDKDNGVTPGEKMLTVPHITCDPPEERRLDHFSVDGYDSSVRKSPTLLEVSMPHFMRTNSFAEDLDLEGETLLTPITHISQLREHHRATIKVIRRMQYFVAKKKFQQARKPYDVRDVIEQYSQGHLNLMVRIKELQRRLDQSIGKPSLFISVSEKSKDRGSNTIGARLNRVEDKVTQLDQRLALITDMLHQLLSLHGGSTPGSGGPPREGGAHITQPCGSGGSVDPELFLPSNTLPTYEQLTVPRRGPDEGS
Numbers stand for hits; - = inactive; . = no result given; + = active, no number.

SMILES | KCNK9 inh | hERG protect | KCNK3 block | KCNQ1 block | KCNQ1 pot | others
Cc1ccsc1/C=C1\C(=O)NC(=S)N(C)C1=O | - | - | - | 8 | -
COC(=O)C1=C(c2cccc(OCc3ccccc3)c2)C[C@@H]2CC[C@H]1N2C(=O)NCCN1CCOCC1 | . | . | - | . | .
CC(=O)NC1=C(N2CC2C)C(=O)C(NC(C)=O)=C(N2CC2C)C1=O (stereo unspecified) | . | . | - | . | .
COc1cccc(NP2(=O)OCC(C)([N+](=O)[O-])CO2)c1 (stereo unspecified) | . | . | - | . | .
c1cc2c(cc1NC1=NCCO1)CCCC2 | . | . | - | . | .
CCOC(=O)C(O)(c1ccc(NC(=O)c2ccc(Cl)c(Cl)c2)cc1)C(F)(F)F (stereo unspecified) | - | - | - | 6 | - | KCNQ1 inh valid=123.0;CHO KCNQ1 ctr=-;KCNQ1 APC inh=-;KCNQ2 spec=93.0%;KCNQ1 KCNE1 spec=144.5%
COc1cccc(C(=O)C2CCCN(Cc3cccc(C)n3)C2)c1 (stereo unspecified) | - | - | - | - | -
CCCCCn1c(=O)c(C(=O)Nc2cnccn2)c(O)c2ccccc21 | - | - | -10.1 | 8 | - | KCNQ1 inh valid=78.5;CHO KCNQ1 ctr=-;KCNQ2 spec=-;KCNQ1 KCNE1 spec=68.0%
O=[N+]([O-])c1ccc(OP(=O)(O)Oc2ccc([N+](=O)[O-])cc2)cc1 | . | . | - | . | .
CN1C(=O)/C(=C/c2ccc(Cl)s2)C(=O)NC1=S | - | 5.2 | - | - | -
CC1(C)C[C@H]2C=C(C=O)[C@]3(C=O)C[C@]3(C)[C@H]2C1 | - | - | - | - | 21
COC(=O)C1=C(c2ccc3ccccc3c2)C[C@@H]2CC[C@H]1N2C(=O)N1CCC(C)CC1 | . | . | - | . | .
CCCCCCCn1c(=O)c(C(=O)Nc2cnccn2)c(O)c2ccccc21 | - | - | - | - | -
O=S(=O)(c1ccccc1)N1CCCCC1c1cccnc1 (stereo unspecified) | - | 8.4 | - | - | -
Oc1ccc(O)c2c1C1(Cl)C(Cl)=C(Cl)C2(Cl)C1(Cl)Cl | . | . | - | . | .
COc1ccc(/C=C2\C(=O)NC(=S)N(C)C2=O)cc1C | - | - | - | - | -
O=C(c1cc(F)ccc1F)C1CCCN(CCCc2ccccc2)C1 (stereo unspecified) | - | - | - | - | -
Nc1ccc(-c2ccccc2)cc1 | . | . | - | . | .
CC1=C(C)CC2(CC1)C(=O)NC(=O)NC2=O | . | . | - | . | .
O=C1NC(=O)C2(CCN(c3ccccc3)CC2)C(=O)N1 | . | . | - | . | .
Cc1ccc(NS(=O)(=O)c2ccc(OCC(=O)N3CCN(C)CC3)cc2)cc1 | - | - | - | - | -
COc1cc2c(cc1OC)C13CCN4CC5CCOC6CC(=O)N2C1C6C5CC43 (stereo unspecified) | . | . | - | . | .
CCCC1(CCO)C(=O)NC(=S)NC1=O | . | . | - | . | .
Clc1ccc(CSC(Cn2ccnc2)c2ccc(Cl)cc2Cl)cc1 (stereo unspecified) | - | - | - | 6 | -
CC12CCC(=O)C=C1C=CC1C2CCC2(C)C(O)CCC12 (stereo unspecified) | . | . | - | . | .
SMILES | KCNK9 inh | hERG protect | KCNK3 block | KCNQ1 block | KCNQ1 pot | others
Oc1ccccc1-[n+]1c(-c2ccccc2)cc(-c2ccccc2)cc1-c1ccccc1 | - | - | - | 14 | -
Brc1cccc(CNCCc2ccc3c(c2)OCO3)c1 | - | - | - | 6 | - | KCNQ1 inh valid=100.5;CHO KCNQ1 ctr=-;KCNQ1 APC inh=+;KCNQ2 spec=85.7%;KCNQ1 KCNE1 spec=53.5%
C1CCC2S[C@H]3CCCCC3NC2C1 (stereo partly specified) | - | 5.3 | - | - | -
COc1cc2cc(C(=O)N3CC(COS(C)(=O)=O)c4ccc(O)cc43)[nH]c2c(OC)c1OC (stereo unspecified) | . | . | - | . | .
Cc1sc2c(c1C)C(c1ccc(C(C)(C)C)cc1)=NCC(=O)N2CC(=O)Nc1nccs1 | - | - | - | 6 | - | KCNQ1 inh valid=83.5;CHO KCNQ1 ctr=-;KCNQ2 spec=-;KCNQ1 KCNE1 spec=94.0%
Cc1ccccc1-[n+]1c(-c2ccccc2)cc(-c2ccccc2)cc1-c1ccccc1 | - | - | - | 10 | -
[O-]c1ccccc1-[n+]1c(-c2ccccc2)cc(-c2ccccc2)cc1-c1ccccc1 | -7.36 | - | - | 6 | -
Nc1ccccc1-[n+]1c(-c2ccccc2)cc(-c2ccccc2)cc1-c1ccccc1 | - | - | - | 7 | -
COC1CCCCC1NCCc1ccccc1 (stereo unspecified) | - | 5.0 | - | - | -
CN1CSC(=S)N(C)C1 | - | - | - | 13 | -
CCCCCn1c(=O)c(C(=O)Nc2ccccc2S(N)(=O)=O)c(O)c2ccccc21 | - | - | - | 9 | - | KCNQ1 inh valid=75.0;CHO KCNQ1 ctr=-;KCNQ2 spec=-;KCNQ1 KCNE1 spec=-
CN(C)S(=O)(=O)c1cc(NC(=O)COC(=O)Cc2ccccc2)ccc1Cl | - | - | - | 6 | -
O=C1CC(=O)N(c2cccc(C(F)(F)F)c2)C(=O)N1 | - | - | - | - | -
CC(CC(C#N)(c1ccccc1)c1ccccc1)N1CCOCC1 (stereo unspecified) | . | . | - | . | .
CN(C)c1ccc(/C=C/[N+](=O)[O-])cc1 | - | - | - | 12 | -
COc1cccc(C(=O)C2CCCN(Cc3cnn(C(C)C)c3)C2)c1 (stereo unspecified) | - | - | - | - | -
CCOC(=O)C1(c2ccccc2)CCN(CCC(=O)Nc2cccc(Br)c2)CC1 | . | . | - | . | .
